From ChEMBL document CHEMBL4699636, “Novel 2,7-Diazaspiro[4,4]nonane Derivatives to Inhibit Mouse and Human Osteoclast Activities and Prevent Bone Loss in Ovariectomized Mice without Affecting Bone Formation” (J Med Chem, 2020)
Calls of active or inactive are those of the source. No cut-off for these calls is given here.

Legend:
[1] = system: Osteoclast (Homo sapiens); assay: Inhibition of resorption activity of human peripheral blood cell-derived osteoclasts at 1-20 uM incubated for 48 hrs by Kossa-staining based assay; details: dose microM 1-20, time 48.0 hrs
[2] = Toxicity in C57BL6/J mouse model of OVX-induced bone loss assessed as effect on body weight at 20 mg/kg, IP BID for 4 weeks; format: organism-based; details: in vivo, 672 h
Summary of the method: (§1)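 Body weight tracked in 12-week-old OVX C57BL6/J mice during 4 weeks of ip 20 mg/kg q.d. or b.i.d. dosing in 0.485% carboxymethylcellulose/3% Tween 80, 10 mL/kg.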

[3] = Toxicity in C57BL6/J mouse model of OVX-induced bone loss assessed as effect on body weight at 20 mg/kg, IP QD for 4 weeks; format: organism-based; details: in vivo, 672 h
Summary of the method: as §1

Mus musculus [4] = assay: Antiosteoporotic activity in C57BL6/J mouse model of OVX-induced bone loss assessed as trabecular bone volume per tissue volume level in tibial metaphysis at 20 mg/kg, ip BID for 4 weeks by microCT analysis (17.49 +/- 2.91 %); format: functional
Mus musculus [5] = assay: Antiosteoporotic activity in C57BL6/J mouse model of OVX-induced bone loss assessed as cortical thickness level in tibial diaphysis at 20 mg/kg, ip QD for 4 weeks by microCT analysis (179.27 +/- 7.57 um); format: functional
[6] = Toxicity in C57BL6/J mouse model of OVX-induced bone loss assessed as effect on bone formation by measuring bone formation rate per trabecular bone surface level in femoral metaphysis at 20 mg/kg, ip BID for 4 weeks by histomorphometry ([…]); format: organism-based; details: in vivo, 672 h
Mus musculus [7] = assay: Antiosteoporotic activity in C57BL6/J mouse model of OVX-induced bone loss assessed as trabecular separation level in femoral metaphysis at 20 mg/kg, ip BID for 4 weeks by histomorphometry (319.80 +/- 106.52 um); format: functional
Summary of the method: (§2)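 OVX mice, 12 weeks old, ip 20 mg/kg q.d. or b.i.d. for 4 weeks in CMC/Tween 80 vehicle. Distal right femur taken day 28. Static trabecular parameters measured on one 4-µm Masson-Goldner trichrome section, ROI 0.75 mm². n=10 per group, 9 in OVX+vehicle.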

[8] = Toxicity in C57BL6/J mouse model of OVX-induced bone loss assessed as effect on bone formation by measuring number of osteoblasts per bone surface level in femoral metaphysis at 20 mg/kg, ip BID for 4 weeks by histomorphometry (4.55 +/ 2.53 /mm); format: organism-based; details: in vivo, 672 h
Summary of the method: as §2

[9] = Toxicity in C57BL6/J mouse model of OVX-induced bone loss assessed as effect on bone formation by measuring mineralizing mineral apposition rate level in femoral metaphysis at 20 mg/kg, ip QD for 4 weeks by histomorphometry (1.62 +/ 0.21 um/d (lcm)); format: organism-based; details: in vivo, 672 h
[10] = Toxicity in C57BL6/J mouse model of OVX-induced bone loss assessed as effect on osteoclast numbers per bone perimeter at 20 mg/kg, IP BID for 4 weeks; format: organism-based; details: in vivo, 672 h
Summary of the method: as §2

[11] = Toxicity in C57BL6/J mouse model of OVX-induced bone loss assessed as effect on bone formation by measuring number of osteoblasts per bone surface level in femoral metaphysis at 20 mg/kg, ip QD for 4 weeks by histomorphometry (4.55 +/ 2.53 /mm); format: organism-based; details: in vivo, 672 h
Summary of the method: as §2

Mus musculus [12] = assay: Antiosteoporotic activity in C57BL6/J mouse model of OVX-induced bone loss assessed as trabecular number level in femoral metaphysis at 20 mg/kg, ip QD for 4 weeks by histomorphometry (2.99 +/- 0.80 /mm); format: functional
Summary of the method: as §2

Mus musculus [13] = assay: Antiosteoporotic activity in C57BL6/J mouse model of OVX-induced bone loss assessed as structure model index level in tibial metaphysis at 20 mg/kg, ip QD for 4 weeks by microCT analysis (1.92 +/- 0.19); format: functional; details: dose […]
Mus musculus [14] = assay: Antiosteoporotic activity in C57BL6/J mouse model of OVX-induced bone loss assessed as serum CTX-1 level […] at 20 mg/kg, ip BID for 4 weeks (165.38 +/- 54.93 %); format: functional
Mus musculus [15] = assay: Antiosteoporotic activity in C57BL6/J mouse model of OVX-induced bone loss assessed as trabecular number level in femoral metaphysis at 20 mg/kg, ip BID for 4 weeks by histomorphometry (2.99 +/- 0.80 /mm); format: functional
Summary of the method: as §2

Mus musculus [16] = assay: Antiosteoporotic activity in C57BL6/J mouse model of OVX-induced bone loss assessed as trabecular pattern factor level in tibial metaphysis at 20 mg/kg, ip QD for 4 weeks by microCT analysis (17.17 +/- 3.41 […]); format: functional
[17] = target: Triple functional domain protein (Homo sapiens) (UniProt O75962); assay: Inhibition of C-terminal 6-histidine tagged human TRIOGEF1 (R1232 to T1550 residues) expressed in Escherichia coli assessed as reduction in nucleotide exchange efficiency at 20 to 60 uM by N-methylanthraniloyl-GDP fluorescence based nucleotide exchange assay; details: dose microM 20-60
Summary of the method: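 Mant-GDP-loaded His-tagged human RAC1 at 2.0 µM with 100 nM DOCK5 (residues 1212-1642) or TRIOGEF1 (R1232-T1550), both E. coli-expressed. Buffer: 50 mM Tris pH 8, 300 mM NaCl, 2 mM MgCl2, 1 mM DTT, 1% DMSO, 25 °C. Reaction started with 100 µM GTP. Fluorescence decay read at ex 360/em 440 nm, kobs by single-exponential fit, compound at 0, 20 or 60 µM, duplicates, as % of activity.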

[18] = system: Osteoclast (Homo sapiens); assay: Toxicity in human peripheral blood cell-derived osteoclasts assessed as reduction in osteoclasts number up to 20 uM incubated for 48 hrs by TRAP-staining based assay
Mus musculus [19] = assay: Antiosteoporotic activity in C57BL6/J mouse model of OVX-induced bone loss assessed as trabecular thickness level in femoral metaphysis at 20 mg/kg, ip QD for 4 weeks by histomorphometry (39.96 +/- 5.42 um); format: functional
Summary of the method: as §2

Mus musculus [20] = assay: Antiosteoporotic activity in C57BL6/J mouse model of OVX-induced bone loss assessed as trabecular thickness level in femoral metaphysis at 20 mg/kg, ip BID for 4 weeks by histomorphometry (39.96 +/- 5.42 um); format: functional
Summary of the method: as §2

Mus musculus [21] = assay: Antiosteoporotic activity in C57BL6/J mouse model of OVX-induced bone loss assessed as degree of anisotropy (range 0-1) level in tibial metaphysis at 20 mg/kg, ip BID for 4 weeks by microCT analysis (0.53 +/- 0.07); format: functional
[22] = Toxicity in C57BL6/J mouse model of OVX-induced bone loss assessed as effect on bone formation by measuring osteocalcin level at 20 mg/kg, ip QD for 4 weeks (1.62 +/ 0.21 m3/um2/y); format: organism-based; details: in vivo, 672 h
Mus musculus [23] = assay: Antiosteoporotic activity in C57BL6/J mouse model of OVX-induced bone loss assessed as trabecular pattern factor level in tibial metaphysis at 20 mg/kg, ip BID for 4 weeks by microCT analysis (17.17 +/- 3.41 […]); format: functional

For O=S1(=O)N(c2ccccc2)C[C@H](O)[C@]12CCN(Cc1ccc(Cl)cc1)C2 (racemic), which inhibition [1] is on record?
The inhibition was “Active”.

And the Activity [2]?
Its Activity is “Non-Toxic”.

And the Activity [3]?
The Activity was “Non-Toxic”.

What about the Activity (Mus musculus [4]) of the same compound?
Its Activity is 25.3%.

What about the Activity (Mus musculus [5]) of the same compound?
The Activity was 187.72 um.

What about the Activity [6] of the same compound?
Its Activity is 157.59 um3/um2/yr.

What about the Activity (Mus musculus [7]) of the same compound?
Its Activity is 251.29 um.

What about the Activity [8] of the same compound?
Its Activity is 3.63 /millimeter.

What about the Activity [9] of the same compound?
The Activity was 1.82 micrometer/day.

What about the Activity [10] of the same compound?
The Activity was “Non-Toxic”.

What about the Activity [11] of the same compound?
The Activity was 2.96 /millimeter.

And the Activity (Mus musculus [12])?
The Activity was 2.83 /millimeter.

And the Activity_index (Mus musculus [13])?
The Activity_index was 1.88.

And the Activity (Mus musculus [14])?
The Activity was 112.71%.

What about the Activity (Mus musculus [15]) of the same compound?
Its Activity is 3.51 /millimeter.

And the Activity (Mus musculus [16])?
Its Activity is 13.7 1/mm.

And the inhibition [17]?
The inhibition was “inactive”.

And the Activity [18]?
The Activity was “Non-Toxic”.

What about the Activity (Mus musculus [19]) of the same compound?
Its Activity is 41.8 µm.

And the Activity (Mus musculus [20])?
Its Activity is 47.2 µm.

And the Activity_index (Mus musculus [21])?
Its Activity_index is 0.45.

What about the Activity [22] of the same compound?
The Activity was 96.8%.

What about the Activity (Mus musculus [23]) of the same compound?
The Activity was 6.51 1/mm.
